Consider twelve molecules from ChEMBL document CHEMBL1155878, “Substituted 6-phenyl-2-naphthols. Potent and selective nonsteroidal inhibitors of 17beta-hydroxysteroid dehydrogenase type 1 (17beta-HSD1): design, synthesis, biological evaluation, and pharmacokinetics” (J Med Chem, 2008).

The source made the active and inactive calls.

Series [1] concerns the target T1, 17-beta-hydroxysteroid dehydrogenase type 1 (Homo sapiens) (UniProt P14061).
T1 sequence (whole entry): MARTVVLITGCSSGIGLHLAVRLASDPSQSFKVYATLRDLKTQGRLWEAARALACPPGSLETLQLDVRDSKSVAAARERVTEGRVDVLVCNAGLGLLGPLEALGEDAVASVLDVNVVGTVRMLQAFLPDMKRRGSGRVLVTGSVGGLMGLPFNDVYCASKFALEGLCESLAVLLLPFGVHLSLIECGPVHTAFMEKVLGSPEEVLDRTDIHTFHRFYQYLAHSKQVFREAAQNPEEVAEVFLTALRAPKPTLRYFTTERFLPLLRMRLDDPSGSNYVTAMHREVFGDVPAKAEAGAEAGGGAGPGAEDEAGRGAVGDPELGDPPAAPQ
Briefly: Inhibition of human placental 17beta-HSD1 assessed as conversion of [3H]estrone to [3H]17beta-estradiol at 1 uM. The procedure, abridged:
(§1)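 Cytosolic enzyme from human placenta, purified by ammonium sulfate precipitation, with NADH 500 µM. Incubated at 37 °C in 50 mM phosphate buffer with 20% glycerol and 1 mM EDTA, 1% DMSO final. Started with [3H]E1 (500 nM final) and stopped with HgCl2 after 10 min. Ether extraction, then HPLC with radioflow detection of E1/E2. Result is % inhibition = 100 − % conversion, from ≥3 independent experiments.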

Series [2] deals with T1, 17-beta-hydroxysteroid dehydrogenase type 1 (Homo sapiens). The series is described as follows: Inhibition of human placental 17beta-HSD1 assessed as conversion of [3H]estrone to [3H]17beta-estradiol at 100 nM. Summed up: as §1
Series [3] deals with T2, 17-beta-hydroxysteroid dehydrogenase type 1 (Homo sapiens, UniProt P14061).
T2 sequence (P14061 whole entry): T1 sequence (whole entry)
Briefly: Inhibition of human placental 17beta-HSD1 assessed as conversion of [3H]estrone to [3H]17beta-estradiol.

The target in series [4] is T3, 17-beta-hydroxysteroid dehydrogenase type 2 (Homo sapiens, UniProt P37059).
T3 sequence (P37059 whole entry): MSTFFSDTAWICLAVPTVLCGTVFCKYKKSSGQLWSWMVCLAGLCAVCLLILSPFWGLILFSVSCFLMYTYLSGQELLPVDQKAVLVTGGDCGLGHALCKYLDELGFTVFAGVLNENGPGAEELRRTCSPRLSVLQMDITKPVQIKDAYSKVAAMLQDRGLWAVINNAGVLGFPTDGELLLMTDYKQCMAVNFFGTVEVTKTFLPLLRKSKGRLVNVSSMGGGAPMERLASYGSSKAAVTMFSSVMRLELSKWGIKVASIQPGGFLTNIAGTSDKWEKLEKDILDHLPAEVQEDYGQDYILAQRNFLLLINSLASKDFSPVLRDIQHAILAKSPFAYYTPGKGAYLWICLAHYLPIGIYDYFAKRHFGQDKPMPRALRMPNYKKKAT
Briefly: Inhibition of human placental 17beta-HSD2 assessed as conversion of [3H]17beta-estradiol to [3H]estrone. The procedure, abridged:
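Human placental microsomal fraction incubated with NAD+ (1500 µM), test compound and unlabeled plus [3H]E2 (final 500 nM) for 20 min at 37 °C. The reaction was stopped with HgCl2 and extracted with ether. E1 and E2 were separated by HPLC with radioflow detection. Percent conversion was used to derive inhibition. Values are the mean of three determinations; IC50 was measured for selected compounds.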

Series [5] deals with Rattus norvegicus. Briefly: Tlast in Wistar rat at 10 mg/kg, po. Type of series: ADME, organism-based. More on the design: dose 10 mg/kg, route oral. As to conditions: in vivo. Summed up:
(§2)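 Four adult male Wistar rats per group given 10 mg/kg orally in labrasol/water (1:1), cassette dosing. Rats were jugular-cannulated under ketamine/xylazine and sampled freely moving at 1, 2, 3, 4, 6, 8, 10 and 24 h. Plasma stored at -20 °C and quantified by HPLC-MS/MS (ESI triple quadrupole).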

Series [6] can be described thus: Cmax in Wistar rat at 10 mg/kg, po. Type of series: ADME, organism-based. The arrangement: dose 10 mg/kg, route oral. As to conditions: in vivo. The procedure, abridged: as §2
A short description of series [7]: AUC (0 to infinity) in Wistar rat at 10 mg/kg, po. Type of series: ADME, organism-based. The following applies: plasma. More on the design: dose 10 mg/kg, route oral, time infinity. Summed up:
as §2

Series [8] in a line: Stimulation of human […] cell proliferation at 100 nM after 8 days by MTT assay relative to 17-beta estradiol. Type of series: functional.
Series [9] in a line: AUC (0 to tlast) in Wistar rat at 10 mg/kg, po. The series is classed as ADME, organism-based. More on the design: dose 10 mg/kg, route oral. As to conditions: plasma. The procedure, abridged: as §2
Series [10] in a line: Tmax in Wistar rat at 10 mg/kg, po. The series is classed as ADME, organism-based. As to conditions: in vivo. More on the design: dose 10 mg/kg, route oral. The procedure, abridged: as §2
Series [11] deals with Rattus norvegicus. Briefly: Clast in Wistar rat at 10 mg/kg, po. The series is classed as ADME, organism-based. The arrangement: dose 10 mg/kg, route oral. As to conditions: in vivo. The procedure, abridged:
as §2

The nature of series [12]: Terminal half life in Wistar rat at 10 mg/kg, po. The series is classed as ADME, organism-based. The arrangement: dose 10 mg/kg, route oral. As to conditions: in vivo. Summed up:
as §2

The target in series [13] is T4, 17-beta-hydroxysteroid dehydrogenase type 2 (Homo sapiens) (UniProt P37059).
T4 sequence (whole entry): T3 sequence (P37059 whole entry)
Briefly: Inhibition of human recombinant expressed in Sf9 cells 17beta-HSD2 assessed as conversion of [3H]17beta-estradiol to [3H]estrone at 1 uM. Summed up:
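Microsomes from Sf9 cells infected with baculovirus. Incubated with 30 nM [3H]E2 and 1 mM NAD+ in 20 mM KH2PO4, pH 7.4, for 30 min at room temperature, with 1% DMSO. Stopped with 10% trichloroacetic acid. E1/E2 radioactivity used for conversion; inhibition = 100 − % conversion, from two independent experiments.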

In series [14] the test system is T47C. Briefly: Stimulation of human […] cell proliferation at 0.1 nM after 8 days by MTT assay. The series is classed as functional, cell-based. In general terms: Tetrazolium dyes change colour on reduction, which living cells bring about.

Consider `N#Cc1cc(O)cc2ccc(-c3cccc(O)c3)cc12`, for which the inhibition (in general, the percentage by which the read-out fell short of the control) in series [1] came to 99%; in [2], 73%.

For the molecule `Cc1nnc(NC(=O)c2c(O)ccc3cc(-c4cccc(O)c4)ccc23)s1`, in series [1], the inhibition was found to be 73%.

Consider `O=S(=O)(c1ccccc1)c1c(O)ccc2cc(-c3cccc(O)c3)ccc12`, for which the inhibition in series [1] worked out at 33%.

In the case of `Oc1cccc(-c2ccc3c(Br)c(O)ccc3c2)c1`, the IC50 (commonly the concentration needed to halve the response being measured) in series [3] was determined as 40 nM; in series [4], 639 nM.

`Cc1ccc(S(=O)(=O)c2c(O)ccc3cc(-c4cccc(O)c4)ccc23)cc1`: the inhibition in [1] came to 75%.

Consider `N#Cc1cc(-c2cccc(O)c2)cc2ccc(O)cc12`, for which, in [1], the inhibition came out at 53%. Further, the inhibition entry in [2] was “inactive”.

For the molecule `Oc1cccc(-c2ccc3cc(O)ccc3c2)c1`, in series [5], the tz came to 24 h. For the same molecule, in [6], the concentration peaked (Cmax) at 2230 ng/mL. In series [7], the AUC(0-inf) (usually total exposure, with the tail of the curve extrapolated) is 30700 ng·h/mL. The Activity in series [8] was 41%. For the same molecule, in series [9], the AUC(0-t) (in general, exposure summed from dosing to a finite time, without extrapolation to infinity) amounted to 29700 ng·h/mL. Further, the Tmax (commonly the time at which the peak concentration occurs) in series [10] was 6 h. In series [11], this molecule came in with a Cz of 159 ng/mL. The half-life – broadly, the time needed for the level to fall by half in the phase considered – in series [12] was 4 h.

With `Oc1cccc(-c2ccc3c(-c4ccccc4)c(O)ccc3c2)c1`, the tz in series [5] was determined as 24 h. Besides, in series [6], the Cmax – broadly, the peak of the concentration-time curve – is 860 ng/mL. In addition, the 50% inhibitory concentration (IC50) in series [3] came to 20 nM. In addition, in series [7], the AUC(0-inf) worked out at 12700 ng·h/mL. The molecule further yielded an Activity in series [8] of 39%. This molecule yielded an AUC(0-t) in series [9] of 11700 ng·h/mL. Moreover, the time of peak concentration (Tmax) in series [10] was found to be 4 h. Further, the Cz in [11] came out at 115 ng/mL. The molecule further showed a half-life in series [12] of 6 h.

With `O=C(Nc1ncccn1)c1c(O)ccc2cc(-c3cccc(O)c3)ccc12`, the outcome in series [1] and in series [2] was inactive.

Regarding `CNC(=O)CCc1c(O)ccc2cc(-c3cccc(O)c3)ccc12`, the inhibition in series [13] stood at 36%.

For the molecule `C[C@]12CC[C@@H]3c4ccc(O)cc4CC[C@H]3[C@@H]1CC[C@@H]2O`, the result in [14] was Active.

Take `O=C(Nc1ccccn1)c1c(O)ccc2cc(-c3cccc(O)c3)ccc12`: the outcome in series [1] and in series [2] was inactive.
